Data on 20 molecules can be found in ChEMBL document CHEMBL1914282 (J Med Chem, 2011).

The subject of one assay is HT-29. As to the kind of experiment: Induction of dynamic mass redistribution in human HT-29 cells transfected with receptor-targeting iRNA-based shRNA for GPR35 knock out at 10 uM. Type of assay: functional, cell-based. In a few lines: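 HT-29 seeded on biosensor plates at 5000 cells/well, 24 h at 37 °C. Transiently transfected with GFP-tagged shRNA plasmids against human GPR35, or control plasmid, at 0.05 μg DNA per well. Medium changed on day 3. About 48 h post-transfection, DMR agonist assay run with compounds at 10 μM, four replicates.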

Assay [1] has as its target T1, G-protein coupled receptor 35 (Homo sapiens, UniProt Q9HC97). The experiment in a line: Agonist activity at GPR35 in human HT-29 cells after 1 hr by dynamic mass redistribution assay relative to zaprinast. More on the design: concentration or dose not given beside the values. Format: functional, cell-based. In a few lines: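 HT-29 monolayer grown overnight on resonant waveguide grating biosensor plates. Cells washed twice, held in HBSS (20 mM Hepes, pH 7.1) for 1 h at 26 °C, then a 2 min baseline taken before compound addition. Response recorded as resonant wavelength shift (pm) over 1 h. […] Compounds diluted from 10 mM DMSO stocks.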

In assay [2] the target is T1, G-protein coupled receptor 35. As to the kind of experiment: Agonist activity at GPR35 in human HT-29 cells assessed as desensitization of 1 uM zaprinast-induced DMR after 1 hr by dynamic mass redistribution assay. Type of assay: functional, cell-based.
For assay [3] the target is unchanged. The experiment in a line: Agonist activity at GPR35 in human HT-29 cells assessed as receptor internalization at 1 uM after 1 hr by fluorescence imaging. Type of assay: functional, cell-based. In a few lines:
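HT-29 seeded in chamber slides at 10000 cells/well and grown 24 h at 37 °C. Cells exposed to compound or DMSO for 1 h at 37 °C, fixed in 4% formaldehyde, then blocked and permeabilized. Stained with anti-GPR35 (intracellular domain, 1:500, 24 h), then a fluorescent secondary antibody (1:500, 1 h, room temperature). GPR35 location assessed by confocal imaging.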

Assay [4] shares this target. The experiment in a line: Agonist activity at GPR35 in human U20S cells expressing beta-lactamase and GPR35-GA14-VP16 transcription factor fusion protein assessed as transcriptional activation after 5 hrs by tango beta-arrestin translocation reporter assay. Format: functional, cell-based, U2OS. In a few lines: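 Tango GPR35-bla U2OS cells, which express GPR35–TEV site–Gal4-VP16 and β-arrestin/TEV protease, seeded at 10000 cells/well and cultured overnight. Ligand stimulation for 5 h at 37 °C/5% CO2, then 2 h with LiveBLAzer FRET B/G substrate.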
Background: In a reporter assay the amount or activity of a reporter protein is the signal.

Assay [5] shares this target. As to the kind of experiment: Agonist activity at GPR35 in human U20S cells expressing beta-lactamase and GPR35-GA14-VP16 transcription factor fusion protein assessed as transcriptional activation after 5 hrs by tango beta-arrestin translocation reporter assay relative to zaprinast. Format: functional, cell-based. The note with it: U2OS. In a few lines:
(§1)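 Tango GPR35-bla U2OS cells, which express GPR35–TEV site–Gal4-VP16 and β-arrestin/TEV protease, seeded at 10000 cells/well and cultured overnight. Ligand stimulation for 5 h at 37 °C/5% CO2, then 2 h with LiveBLAzer FRET B/G substrate. Coumarin:fluorescein ratio read as reporter response, doses up to 128 μM, n = 4.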

The target is the same in assay [6]. The experiment in a line: Agonist activity at GPR35 in human HT-29 cells after 1 hr by dynamic mass redistribution assay. Format: functional, cell-based. In a few lines: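 HT-29 monolayer grown overnight on resonant waveguide grating biosensor plates. Cells washed twice, held in HBSS (20 mM Hepes, pH 7.1) for 1 h at 26 °C, then a 2 min baseline taken before compound addition. Response recorded as resonant wavelength shift (pm) over 1 h. Compounds diluted from 10 mM DMSO stocks.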

The target is the same in assay [7]. As to the kind of experiment: Agonist activity at GPR35 in human HT-29 cells after 1 hr by dynamic mass redistribution assay in presence of GPR35 antagonist SPB05142. Format: functional, cell-based.
For assay [8] the target is unchanged. As to the kind of experiment: Agonist activity at GPR35 in human HT-29 cells after 1 hr by dynamic mass redistribution assay in presence of 64 uM GPR35 antagonist SPB05142. Type of assay: functional, cell-based.
Assay [9] has the same target. As to the kind of experiment: Agonist activity at GPR35 in human U20S cells expressing beta-lactamase and GPR35-GA14-VP16 transcription factor fusion protein assessed as transcriptional activation up to 128 uM after 5 hrs by tango beta-arrestin translocation reporter assay. The note with it: U2OS. Type of assay: functional, cell-based. In a few lines:
as §1

Calls of active or inactive are those of the source. The calls are words filed in the database; no cut-off is given here.

T1 sequence (Q9HC97 whole entry): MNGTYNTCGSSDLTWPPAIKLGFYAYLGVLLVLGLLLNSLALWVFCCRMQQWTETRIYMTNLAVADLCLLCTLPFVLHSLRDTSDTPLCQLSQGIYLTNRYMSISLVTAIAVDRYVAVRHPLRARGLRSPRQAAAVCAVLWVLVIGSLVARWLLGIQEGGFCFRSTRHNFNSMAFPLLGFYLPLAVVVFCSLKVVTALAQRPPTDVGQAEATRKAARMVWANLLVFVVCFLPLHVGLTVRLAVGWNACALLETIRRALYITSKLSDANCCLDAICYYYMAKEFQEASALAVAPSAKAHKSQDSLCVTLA

As for `CCCOc1ccccc1-c1nc2[nH]nnc2c(=O)[nH]1`, the outcome in the assay on HT-29 was inactive.

Take `Cc1c(C(=O)O)sc2c(Br)csc12`: the Activity in [1] stood at 105%; in [5], 104%. Moreover, the IC50 (usually the concentration that inhibits the measured activity by half) in assay [2] stood at 0.11 µM. In addition, in [3], the outcome was Active. For the same molecule, the outcome (with HT-29; in assay [7]; in assay [8]) was inactive. Moreover, the EC50 (as a rule, the concentration needed to bring the measured effect to its halfway point) stood at 15 µM in [4] (read-out: EC50) and 0.064 µM in [6].

Turning to `O=C(O)c1cc2sccc2s1`, in assay [2], the IC50 is 57 µM. In addition, the 50% effective concentration (EC50) result is “Not Active” in [4] (u2os) and 42.4 µM in [6].

Regarding `CCCCCCc1csc2cc(C(=O)O)sc12`, the Activity in [1] is 103%; in assay [5], 9%. Also, the IC50 in [2] worked out at 4.69 µM. Further, the EC50 in [4] (read-out: EC50) is greater than 50 µM; in assay [6], 9.4 µM. Moreover, the outcome in assay [7] and in assay [8] was inactive.

With `Cc1csc2c1sc1cc(C(=O)O)sc12`, the Activity in assay [1] turned out to be 118%; in [5] it was 19%. In addition, the concentration for half-maximal inhibition (IC50) in [2] turned out to be 6.07 µM. The result in the assay with HT-29 was inactive. In addition, the EC50 in [4] (read-out: EC50) was greater than 50 µM; in [6] it was 6 µM. The result in assay [7] and in assay [8] was Active.

In assay [1], `CCCCCCCCCCCCCc1c(C(=O)O)sc2c(Br)csc12` returned an Activity of 77%. Further, the IC50 in [2] turned out to be 1.87 µM. The concentration for a half-maximal effect (EC50) entry in [4] (u2os) was “Not Active”; in assay [6], 2.31 µM. For the same molecule, the result in assay [5], in [9], in [7] and in assay [8] was inactive.

Regarding `CC1=C(C#N)C(=C(C#N)C#N)OC1(C)c1ccc(F)cc1F` (configuration not stated), the IC50 in assay [2] is 48.9 µM. The half-maximal effective concentration (EC50) entry in [4] (u2os) was “Not Active”; in assay [6], 53.9 µM.

With `CCCCCCCCCCCCCCCc1c(C(=O)O)sc2c(Br)csc12`, the IC50 in assay [2] came to 5.92 µM. For the same molecule, the EC50 result in assay [4] (u2os) is “Not Active”; in [6], 4.56 µM.

As to `CC1=C(C#N)C(=C(C#N)C#N)OC1(C)c1c(F)c(F)c(F)c(F)c1F` (configuration not stated), in assay [2], the IC50 was found to be 4.48 µM. Further, the figures for the EC50 entry in assay [4] (u2os) and in assay [6] were “Not Active” and 3.35 µM, respectively.

`CC1=C(C#N)C(=C(C#N)C#N)OC1(C)C` came in with an Activity in assay [1] of 87%. The IC50 in assay [2] is 12.1 µM. The result (in the assay on HT-29; in assay [7]; in assay [8]) was inactive. Also, the EC50 is greater than 50 µM in [4] (read-out: EC50) and 17.1 µM in assay [6]. The result in assay [5] was Active.

The molecule `CC1=C(C#N)C(=C(C#N)C#N)OC12c1ccccc1-c1ccccc12` registered an Activity in [1] of 90%. For the same molecule, in assay [2], the IC50 was determined as 21.6 µM. For the same molecule, the outcome in [9], in [7] and in [8] was inactive. In assay [6], the midpoint of the response, the EC50, lay at 6.6 µM.

In assay [1], `CC1=C(C#N)C(=C(C#N)C#N)OC12CCCCC2` showed an Activity of 106%. For the same molecule, in assay [2], the IC50 came out at 16.4 µM. For the same molecule, the EC50 is greater than 50 µM in assay [4] (read-out: EC50) and 45.9 µM in assay [6]. The result in assay [5], in assay [7] and in assay [8] was Active.

Take `CC1=C(C#N)C(=C(C#N)C#N)OC1(C)c1ccc(Cl)c(Cl)c1Cl` (configuration not stated): in [1], the Activity amounted to 90%. In assay [2], the IC50 was 10.3 µM. Further, the outcome in [9] was inactive. In addition, in assay [6], the EC50 came to 11.1 µM. Besides, the outcome in assay [7] and in assay [8] was Active.

Turning to `CCCCCCCCCCCc1c(C(=O)O)sc2c(Br)csc12`, the figures for the Activity in assay [1] and in assay [5] were 87% and 55%, respectively. The IC50 in assay [2] came to 0.57 µM. Further, the EC50 was 22.7 µM in [4] (read-out: EC50) and 1.89 µM in assay [6]. Further, the outcome in assay [7] and in assay [8] was inactive.

For `CCCCCCc1c(C(=O)O)sc2ccsc12`, the values for the Activity in assay [1] and in assay [5] were 99% and 20%, respectively. In addition, in assay [2], the IC50 is 1.49 µM. Also, the half-maximal effective concentration (EC50) is greater than 50 µM in assay [4] (read-out: EC50) and 3.44 µM in assay [6]. The result in [7] and in [8] was Active.

For the molecule `CC1=C(C#N)C(=C(C#N)C#N)OC1(c1ccccc1)C(F)(F)F` (configuration not stated), the values for the Activity in [1] and in [5] were 99% and 14%, respectively. The concentration for half-maximal inhibition (IC50) in assay [2] is 1.94 µM. Further, the EC50 in [4] (read-out: EC50) was greater than 50 µM; in assay [6] it was 3.5 µM. Moreover, the outcome in [7] and in [8] was inactive.

`CC1=C(C#N)C(=C(C#N)C#N)OC1(C)c1ccc(Cl)c(Cl)c1` (configuration not stated): the figures for the Activity in assay [1] and in assay [5] were 97% and 29%, respectively. Also, the IC50 in [2] was 0.06 µM. Besides, the result (with HT-29; in assay [7]; in [8]) was inactive. For the same molecule, the EC50 in [4] (read-out: EC50) amounted to 10.2 µM; in [6], 0.032 µM.

Turning to `CCCCc1ccc(C2(C)OC(=C(C#N)C#N)C(C#N)=C2C)cc1` (configuration not stated), the IC50 in assay [2] was 6.4 µM. The results for the EC50 entry in [4] (u2os) and in [6] were “Not Active” and 15.3 µM, respectively.

As for `CCCCCCCCc1c(C(=O)O)sc2c(Br)csc12`, the results for the Activity in assay [1] and in [5] were 103% and 8%, respectively. Moreover, the IC50 in [2] came out at 1.05 µM. In addition, the EC50 is greater than 50 µM in [4] (read-out: EC50) and 1.46 µM in [6]. Further, the result in assay [7] and in [8] was inactive.

Take `CCOC(=O)c1sc2c(Br)csc2c1C`: the EC50 entry in assay [4] (u2os) is on record as “Not Active”.
